According to paper PMC9309012 (Journal of medicinal chemistry, 2021):
“Also recorded” adds a separate entry of the source.

How the values were obtained:
T. vaginalis F1623 [1] = test: T. vaginalis 24 h growth and survival assay; assay type: cell-based, Trichomonas vaginalis; details: for trichomonacidal activity: T. vaginalis F1623, 24 h, described in words (Fig. 2-4); for reduced trichomonacidal activity compared to the chloride counterparts: bromide and iodide vs chloride complexes (4, 10)
HeLa cells = test: Cytotoxicity assay in human HeLa cells; assay type: cell-based; details: for human cytotoxicity: HeLa cells, 48 h, described in words (Fig. 2-4)
[2] = system: T. vaginalis strains (four MzS, four MzR); test: Drug susceptibility of Mz-sensitive and Mz-resistant T. vaginalis lines; assay type: cell-based, Trichomonas vaginalis; details: for activity against Mz-resistant T. vaginalis lines: four Mz-resistant clinical isolates
Procedure, shortened: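 Trophozoites were cultured at 37 °C in TYM Diamond's medium with 180 μM ferrous ammonium sulphate. Compound stocks were diluted in PBS to 75 μM, then serially diluted 1:3. Plates held 5 × 10^3 trophozoites/well and were incubated 24 h at 37 °C anaerobically. ATP luminescence (BacTiter-Glo) read growth and viability, and curves gave EC50. Replicates: n≥3, mean + SEM. MzS versus MzR groups were compared by unpaired t-test.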

[3] = system: sensitive T. vaginalis strain; test: Synergy of gold; assay type: cell-based, Trichomonas vaginalis; details: 24 h
T. foetus = test: In vitro activity against T. foetus; assay type: cell-based; details: compared with T. vaginalis F1623
T. vaginalis F1623 [4] = details: previously discovered; cited from earlier work
TrxR in T. vaginalis = details: read-out: IC50, TrxR inhibition; cited from earlier work
T. foetus D1 = test: Murine vaginal trichomonad infection model; assay type: in vivo, BALB/cJ mice; details: 4 days after infection, Wright-Giemsa stain
[5] = intravaginal administration compared to a single oral dose; cited from earlier work
[6] = tributyl vs triethyl phosphine compound

CC(C)(C)[PH+](C(C)(C)C)C(C)(C)C.[Cl][Au] [Compound 17, (Tri-tert-butylphosphine)gold(I) chloride]
trichomonacidal activity (T. vaginalis F1623 [1]): inactive
human cytotoxicity (HeLa cells): inactive

CC(=O)OC[C@H]1O[C@@H]([S-])[C@H](OC(C)=O)[C@@H](OC(C)=O)[C@@H]1OC(C)=O.CCP(CC)CC.[Au+] [AF, reference compound]
human cytotoxicity (HeLa cells): slightly more toxic against human cells than the parasite
activity against Mz-resistant T. vaginalis lines [2]: sensitive
interference or synergy with the activity of Mz [3]: neither compound 4 nor AF interfered or synergized
activity against T. foetus in vitro (T. foetus): as active against T. foetus in vitro as they were against T. vaginalis
activity against T. vaginalis / trichomonads (T. vaginalis F1623 [4]): low μM range
IC50 (TrxR in T. vaginalis): ~100 nM

CC[P+](CC)(CC)[Au-][S]C(CC(=O)O)C(=O)O (stereo not drawn) [Compound 2, S-Triethylphosphine gold(I) thiomalic acid]
trichomonacidal activity (T. vaginalis F1623 [1]): improved trichomonacidal activity similar to AF
human cytotoxicity (HeLa cells): toxic in human cells

CC(C)[P+]([Au-][P+](C(C)C)(C(C)C)C(C)C)(C(C)C)C(C)C.[Cl-] [Compound 16, Bis(triisopropylphosphine)gold(I) chloride]
trichomonacidal activity (T. vaginalis F1623 [1]): as or moderately more active
human cytotoxicity (HeLa cells): as or moderately more active

(Trimethylphosphine)gold(I) bromide [Compound 23]
reduced trichomonacidal activity compared to the chloride counterparts (T. vaginalis F1623 [1]): 5- to 10 fold

C[P+](C)(C)[Au-][Cl] [Compound 10, (Tri-n-methylphosphine)gold(I) chloride]
trichomonacidal activity (T. vaginalis F1623 [1]): low μM range
human cytotoxicity (HeLa cells): decreased human cytotoxicity
activity against Mz-resistant T. vaginalis lines [2]: sensitive
activity against T. foetus in vitro (T. foetus): as active against T. foetus in vitro as they were against T. vaginalis

(1-Thio-β-D-glucopyranosato) (triethylphosphine) gold(I) [Compound 1]
trichomonacidal activity (T. vaginalis F1623 [1]): improved trichomonacidal activity similar to AF
human cytotoxicity (HeLa cells): toxic in human cells

O.O=C([O-])CC([S-])C(=O)[O-].[Au+].[Na+].[Na+] (stereo not drawn) [ATM, (1,2-Dicarboxyethylthio) disodium salt hydrate gold(I), reference compound]
trichomonacidal activity (T. vaginalis F1623 [1]): barely showed activity

CCP(CC)CC.[Au+].[Cl-] [Compound 4, (Tri-n-ethylphosphine)gold(I) chloride]
trichomonacidal activity (T. vaginalis F1623 [1]): slightly increased activity against T. vaginalis; also recorded: low μM range
human cytotoxicity (HeLa cells): markedly reduced human cytotoxicity; also recorded: decreased human cytotoxicity
activity against Mz-resistant T. vaginalis lines [2]: sensitive
interference or synergy with the activity of Mz [3]: neither compound 4 nor AF interfered or synergized
activity against T. foetus in vitro (T. foetus): as active against T. foetus in vitro as they were against T. vaginalis
histological analysis of vaginal tract (T. foetus D1): disappearance of T. foetus trophozoites from the vaginal lumen

CCC[P+](CCC)(CCC)[Au-][P+](CCC)(CCC)CCC.[Cl-] [Compound 15, Bis(tri-n-propylphosphine)gold(I) chloride]
trichomonacidal activity (T. vaginalis F1623 [1]): as or moderately more active
human cytotoxicity (HeLa cells): as or moderately more active

(Tri-n-butylphosphine)gold(I) chloride [Compound 9]
trichomonacidal activity (T. vaginalis F1623 [1]): abolished all activity; also recorded: inactive
human cytotoxicity (HeLa cells): abolished all activity; also recorded: inactive

OCC1OC([S-])C(O)C(O)C1O.[Au+] (stereo not drawn) [ATG, 3,4,5-trihydroxy-6-(hydroxymethyl)oxane-2-thiolate gold (I), reference compound]
trichomonacidal activity (T. vaginalis F1623 [1]): barely showed activity

(Triisopropylphosphine)gold(I) chloride [Compound 12]
trichomonacidal activity (T. vaginalis F1623 [1]): low μM range
human cytotoxicity (HeLa cells): decreased human cytotoxicity

(Trimethylphosphine)gold(I) iodide [Compound 25]
reduced trichomonacidal activity compared to the chloride counterparts (T. vaginalis F1623 [1]): 5- to 10 fold

(Tri-n-propylphosphine)gold(I) chloride [Compound 11]
trichomonacidal activity (T. vaginalis F1623 [1]): low μM range
human cytotoxicity (HeLa cells): decreased human cytotoxicity

(2,3,4,6-Tetra-O-acetyl-1-thio-β-D-galacotopyranosato)(butylphosphine) gold(I) [Compound 5]
lower activity against T. vaginalis than triethyl partner (T. vaginalis F1623 [1]; [6]): ~ 10 fold
lower activity against human cells than triethyl partner (HeLa cells; [6]): ~ 10 fold

Bis(triethylphosphine)gold(I) chloride [Compound 14]
trichomonacidal activity (T. vaginalis F1623 [1]): as or moderately more active
human cytotoxicity (HeLa cells): as or moderately more active

CC[P](CC)(CC)[Au][c]1n(-c2c(C)cc(C)cc2C)cc[n+]1-c1c(C)cc(C)cc1C.[Cl-] [Compound 3, [Triethylphosphine-(bis(2,4,6-trimethylphenyl)imidazol-2-ylidene)]gold(I) chloride]
trichomonacidal activity (T. vaginalis F1623 [1]): did not enhance trichomonacidal activity
human cytotoxicity (HeLa cells): strongly increased human cytotoxicity

Cc1ncc([N+](=O)[O-])n1CCO [Mz, metronidazole, reference compound]
loss in Mz susceptibility ([2]; four Mz-resistant lines compared to four susceptible lines): 20- to 100 fold
decrease in systemic exposure [5]: 96–98%

C[P+](C)(C)[Au-][P+](C)(C)C.[Cl-] [Compound 13, Bis(trimethylphosphine)gold(I) chloride]
trichomonacidal activity (T. vaginalis F1623 [1]): as or moderately more active
human cytotoxicity (HeLa cells): as or moderately more active

(Triethylphosphine)gold(I) bromide [Compound 24]
reduced trichomonacidal activity compared to the chloride counterparts (T. vaginalis F1623 [1]): 5- to 10 fold

(Triethylphosphine)gold(I) iodide [Compound 26]
reduced trichomonacidal activity compared to the chloride counterparts (T. vaginalis F1623 [1]): 5- to 10 fold
